Measurements published in ChEMBL document CHEMBL1938329, “The discovery of potent, selective, and orally active pyrazoloquinolines as PDE10A inhibitors for the treatment of Schizophrenia” (Bioorg Med Chem Lett, 2012).
Each block holds one molecule with its values, some of them ahead of it. Active and inactive are the calls of the source. The calls are words filed in the database; no cut-off is given here.

Assays:
[1] = target: cAMP and cAMP-inhibited cGMP 3',5'-cyclic phosphodiesterase 10A (Homo sapiens, UniProt Q9Y233); test: Inhibition of recombinant human PDE10A using [3H]cAMP as substrate by scintillation proximity assay
cAMP and cAMP-inhibited cGMP 3',5'-cyclic phosphodiesterase 10A, sequence (Q9Y233 whole entry): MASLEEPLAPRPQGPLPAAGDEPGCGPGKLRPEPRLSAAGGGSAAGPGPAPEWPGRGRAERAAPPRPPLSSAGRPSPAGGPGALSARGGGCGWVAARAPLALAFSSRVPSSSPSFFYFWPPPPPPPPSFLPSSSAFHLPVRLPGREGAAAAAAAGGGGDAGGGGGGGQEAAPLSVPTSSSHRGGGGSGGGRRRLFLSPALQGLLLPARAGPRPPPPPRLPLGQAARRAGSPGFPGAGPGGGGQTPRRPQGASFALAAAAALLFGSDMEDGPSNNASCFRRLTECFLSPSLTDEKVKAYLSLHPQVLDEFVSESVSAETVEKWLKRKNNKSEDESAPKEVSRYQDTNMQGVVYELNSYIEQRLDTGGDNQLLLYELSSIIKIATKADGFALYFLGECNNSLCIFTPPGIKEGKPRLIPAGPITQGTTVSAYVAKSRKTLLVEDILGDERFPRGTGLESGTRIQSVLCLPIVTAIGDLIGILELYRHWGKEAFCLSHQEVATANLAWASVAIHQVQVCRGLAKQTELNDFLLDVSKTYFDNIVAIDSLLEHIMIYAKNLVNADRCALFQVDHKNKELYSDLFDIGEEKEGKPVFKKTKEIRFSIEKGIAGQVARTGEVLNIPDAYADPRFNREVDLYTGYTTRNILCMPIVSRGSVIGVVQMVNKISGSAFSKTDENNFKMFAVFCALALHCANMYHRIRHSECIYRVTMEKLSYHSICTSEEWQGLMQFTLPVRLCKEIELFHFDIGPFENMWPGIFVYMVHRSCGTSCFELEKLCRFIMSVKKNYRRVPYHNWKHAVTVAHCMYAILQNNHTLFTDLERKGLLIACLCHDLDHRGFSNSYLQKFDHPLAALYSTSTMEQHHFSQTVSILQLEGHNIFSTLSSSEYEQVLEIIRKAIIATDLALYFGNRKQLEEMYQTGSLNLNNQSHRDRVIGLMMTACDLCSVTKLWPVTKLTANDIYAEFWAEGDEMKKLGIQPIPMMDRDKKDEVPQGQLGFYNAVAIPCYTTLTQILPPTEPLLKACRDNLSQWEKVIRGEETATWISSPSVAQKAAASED
In short: (§1)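 Scintillation proximity assay with [³H]cAMP as substrate, measuring hydrolysis of cAMP to AMP by recombinant human PDEs 1–11. Ki values are means of at least two experiments.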

[2] = Drug uptake in rat brain at 10 mg/kg, po after 6 hrs; type: ADME, organism-based; parameters: dose 10 mg/kg, route oral; conditions: read-out: Drug uptake
In short: (§2)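 Rat cassette-accelerated rapid screen, 10 mg/kg oral. Plasma exposure measured over 0–6 h. Brain drug concentration taken at 6 h. Brain/plasma ratio is brain over plasma drug concentration at 6 h.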

Phosphodiesterase 6 = test: Inhibition of recombinant human PDE6 using [3H]cAMP as substrate by scintillation proximity assay; type: protein assay; in short: as §1
Rattus norvegicus [3] = test: Antipsychotic activity in CD rat assessed as inhibition of MK-801-induced hyperactivity at 10 mg/kg, po relative to control; type: functional, organism-based; parameters: dose 10 mg/kg
In short: (§3)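 Male CD rats habituated to locomotor activity chambers 24 h before testing. On test day, MK-801 (0.3 mg/kg, sc) co-administered with PDE10 inhibitor (po), then rats placed in apparatus. Inhibition expressed as percent of activity in inhibitor + MK-801 group relative to vehicle + MK-801 group.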

Rattus norvegicus [4] = test: Antipsychotic activity in CD rat assessed as inhibition of MK-801-induced hyperactivity at 30 mg/kg, po relative to control; type: functional, organism-based; parameters: dose 30 mg/kg; in short: as §3
[5] = target: Phosphodiesterase 6 (Homo sapiens) (UniProt Q13956+P18545+P35913+O43924+P16499+P51160); test: Inhibition of recombinant human PDE6 using [3H]cAMP as substrate at 1 uM by scintillation proximity assay; type: protein assay
[6] = AUC (0 to 6 hrs) in rat at 10 mg/kg, po; type: ADME, organism-based; parameters: time < 6 hr, dose 10 mg/kg, route oral; conditions: plasma; in short: as §2
[7] = target: Dual 3',5'-cyclic-AMP and -GMP phosphodiesterase 11A (Homo sapiens, UniProt Q9HCR9); test: Inhibition of recombinant human PDE11 using [3H]cAMP as substrate by scintillation proximity assay; in short: as §1
Dual 3',5'-cyclic-AMP and -GMP phosphodiesterase 11A, sequence (Q9HCR9 whole entry): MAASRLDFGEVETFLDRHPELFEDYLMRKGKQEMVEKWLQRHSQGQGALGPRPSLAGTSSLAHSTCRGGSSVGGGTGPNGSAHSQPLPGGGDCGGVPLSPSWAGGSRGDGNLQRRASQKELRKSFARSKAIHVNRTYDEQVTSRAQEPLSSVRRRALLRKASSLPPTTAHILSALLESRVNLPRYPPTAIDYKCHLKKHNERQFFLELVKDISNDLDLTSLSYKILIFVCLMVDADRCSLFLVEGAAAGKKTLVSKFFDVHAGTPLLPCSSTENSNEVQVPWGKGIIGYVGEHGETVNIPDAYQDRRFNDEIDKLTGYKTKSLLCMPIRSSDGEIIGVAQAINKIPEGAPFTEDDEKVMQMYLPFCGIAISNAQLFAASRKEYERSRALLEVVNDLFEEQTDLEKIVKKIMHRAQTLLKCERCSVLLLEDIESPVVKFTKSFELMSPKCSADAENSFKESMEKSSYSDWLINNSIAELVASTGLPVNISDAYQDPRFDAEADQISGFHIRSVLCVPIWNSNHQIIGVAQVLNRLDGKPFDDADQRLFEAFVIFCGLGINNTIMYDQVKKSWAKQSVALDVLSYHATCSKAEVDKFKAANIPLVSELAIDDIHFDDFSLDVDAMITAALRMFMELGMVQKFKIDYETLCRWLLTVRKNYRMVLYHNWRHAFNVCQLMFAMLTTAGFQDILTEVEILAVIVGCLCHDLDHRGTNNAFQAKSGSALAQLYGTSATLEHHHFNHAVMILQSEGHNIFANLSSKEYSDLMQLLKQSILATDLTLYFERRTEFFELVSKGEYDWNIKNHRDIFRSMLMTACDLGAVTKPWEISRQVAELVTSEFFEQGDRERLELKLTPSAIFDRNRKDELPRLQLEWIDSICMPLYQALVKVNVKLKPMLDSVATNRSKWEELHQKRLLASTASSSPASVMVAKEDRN

[8] = Plasma protein binding in rat; type: ADME, cell-free; conditions: read-out: PPB (converted)
Phosphodiesterase 7 = Phosphodiesterase 7 (Homo sapiens, UniProt Q13946+Q9NP56); test: Inhibition of recombinant human PDE7 using [3H]cAMP as substrate by scintillation proximity assay; type: protein assay; in short: as §1
[9] = target: cGMP-dependent 3',5'-cyclic phosphodiesterase (Homo sapiens, UniProt O00408); test: Inhibition of recombinant human PDE2 using [3H]cAMP as substrate by scintillation proximity assay; in short: as §1
cGMP-dependent 3',5'-cyclic phosphodiesterase, sequence (O00408 whole entry): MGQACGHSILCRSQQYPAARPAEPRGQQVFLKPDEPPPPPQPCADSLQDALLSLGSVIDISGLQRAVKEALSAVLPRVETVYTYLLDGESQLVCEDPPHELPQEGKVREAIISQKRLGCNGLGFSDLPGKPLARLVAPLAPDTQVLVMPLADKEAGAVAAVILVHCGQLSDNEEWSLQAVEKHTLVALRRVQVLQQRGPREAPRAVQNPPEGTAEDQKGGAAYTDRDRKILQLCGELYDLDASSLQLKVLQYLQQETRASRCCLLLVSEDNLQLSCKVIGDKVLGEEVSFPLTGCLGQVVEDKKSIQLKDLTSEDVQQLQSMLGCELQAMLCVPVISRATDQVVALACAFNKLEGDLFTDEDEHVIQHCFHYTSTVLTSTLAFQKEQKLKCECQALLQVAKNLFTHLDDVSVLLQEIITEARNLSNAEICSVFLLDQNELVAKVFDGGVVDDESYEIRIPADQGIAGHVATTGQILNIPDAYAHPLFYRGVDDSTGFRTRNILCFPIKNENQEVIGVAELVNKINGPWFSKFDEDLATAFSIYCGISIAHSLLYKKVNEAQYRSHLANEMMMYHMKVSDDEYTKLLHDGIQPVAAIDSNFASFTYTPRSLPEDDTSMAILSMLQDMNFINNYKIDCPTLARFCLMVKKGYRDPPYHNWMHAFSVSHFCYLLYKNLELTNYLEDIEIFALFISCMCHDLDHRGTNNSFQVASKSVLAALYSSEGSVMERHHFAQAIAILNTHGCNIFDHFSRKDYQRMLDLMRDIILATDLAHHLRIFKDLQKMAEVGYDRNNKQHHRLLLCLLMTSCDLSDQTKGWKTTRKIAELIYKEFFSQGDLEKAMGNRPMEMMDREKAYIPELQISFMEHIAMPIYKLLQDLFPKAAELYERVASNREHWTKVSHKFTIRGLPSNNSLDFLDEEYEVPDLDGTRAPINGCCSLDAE

[10] = Clearance in human hepatocytes assessed per million of cells; type: ADME, cell-based, Hepatocyte; conditions: read-out: CLH
[11] = target: cGMP-specific 3',5'-cyclic phosphodiesterase (Homo sapiens, UniProt O76074); test: Inhibition of recombinant human PDE5A using [3H]cAMP as substrate by scintillation proximity assay; in short: as §1
Phosphodiesterase 1 = Phosphodiesterase 1 (Homo sapiens, UniProt P54750+Q01064+Q14123); test: Inhibition of recombinant human PDE1 using [3H]cAMP as substrate by scintillation proximity assay; type: protein assay; in short: as §1
[12] = Clearance in dog hepatocytes assessed per million of cells; type: ADME, cell-based, Canis lupus familiaris, Hepatocyte; conditions: read-out: CLH
Phosphodiesterase 4 = Phosphodiesterase 4 (Homo sapiens, UniProt P27815+Q08499+Q07343+Q08493); test: Inhibition of recombinant human PDE4 using [3H]cAMP as substrate by scintillation proximity assay; type: protein assay; in short: as §1
[13] = AUC in dog at 2 mg/kg, po; type: ADME, organism-based, Canis lupus familiaris; parameters: dose 2 mg/kg, route oral; conditions: plasma
Phosphodiesterase 3 = Phosphodiesterase 3 (Homo sapiens, UniProt Q14432+Q13370); test: Inhibition of recombinant human PDE3 using [3H]cAMP as substrate by scintillation proximity assay; type: protein assay; in short: as §1
[14] = Ratio of drug level in brain to plasma in rat at 10 mg/kg, po at 6 hrs; type: ADME, organism-based; parameters: dose 10 mg/kg, route oral; conditions: read-out: BPR; in short: as §2
Phosphodiesterase 8 = Phosphodiesterase 8 (Homo sapiens, UniProt O95263+O60658); test: Inhibition of recombinant human PDE8 using [3H]cAMP as substrate by scintillation proximity assay; type: protein assay; in short: as §1
[15] = Efflux ratio of permeability in human Caco2 cells; type: ADME, cell-based; conditions: Caco-2
[16] = Clearance in cebus monkey hepatocytes assessed per million of cells; type: ADME, cell-based, Hepatocyte; conditions: cebus capucinus, read-out: CLH
[17] = target: High affinity cGMP-specific 3',5'-cyclic phosphodiesterase 9A (Homo sapiens, UniProt O76083); test: Inhibition of recombinant human PDE9 using [3H]cAMP as substrate by scintillation proximity assay; in short: as §1
High affinity cGMP-specific 3',5'-cyclic phosphodiesterase 9A, sequence (O76083 whole entry): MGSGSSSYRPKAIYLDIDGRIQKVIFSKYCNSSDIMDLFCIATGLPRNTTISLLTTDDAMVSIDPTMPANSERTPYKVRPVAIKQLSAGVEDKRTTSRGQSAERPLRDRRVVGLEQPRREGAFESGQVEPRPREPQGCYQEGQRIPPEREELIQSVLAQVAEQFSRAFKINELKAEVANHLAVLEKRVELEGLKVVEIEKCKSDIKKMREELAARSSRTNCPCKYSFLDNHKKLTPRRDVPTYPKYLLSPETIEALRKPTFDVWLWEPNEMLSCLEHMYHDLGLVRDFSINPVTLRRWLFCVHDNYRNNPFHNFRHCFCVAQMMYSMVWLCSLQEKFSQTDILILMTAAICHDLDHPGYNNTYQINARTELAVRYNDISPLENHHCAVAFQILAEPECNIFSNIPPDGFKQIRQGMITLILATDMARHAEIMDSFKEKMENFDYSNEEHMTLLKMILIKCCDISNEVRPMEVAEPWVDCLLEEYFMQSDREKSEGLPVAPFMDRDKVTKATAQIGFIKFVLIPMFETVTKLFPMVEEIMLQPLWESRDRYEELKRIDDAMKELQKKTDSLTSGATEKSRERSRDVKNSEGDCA

Rattus norvegicus [18] = test: Antipsychotic activity in po dosed CD rat assessed as inhibition of MK-801 induced hyperactivity relative to control; type: functional; in short: as §3
Rattus norvegicus [19] = organism: Rattus norvegicus; test: Sedative activity in rat assessed as hypolocomotion by spontaneous locomotor activity test; type: organism-based; conditions: in vivo
In short: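 Hypolocomotion assessed in rats by spontaneous locomotor activity test, run to distinguish reversal of MK-801-induced behaviour from compound-induced hypolocomotion; ED₅₀ derived.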

[20] = Clearance in rat hepatocytes assessed per million of cells; type: ADME, cell-based, Hepatocyte; conditions: read-out: CLH
Homo sapiens [21] = organism: Homo sapiens; test: Selectivity ratio of Ki for recombinant human PDE8 to Ki for recombinant human PDE10A
In short: (§4)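 Recombinant human PDE enzymes (PDE1–11) were tested in a scintillation proximity assay with [³H]cAMP as substrate, measuring hydrolysis of cAMP to AMP. Ki values are means of at least two experiments. The ratio is the Ki for each off-target PDE divided by the PDE10A Ki.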

Homo sapiens [22] = organism: Homo sapiens; test: Selectivity ratio of Ki for recombinant human PDE4 to Ki for recombinant human PDE10A; in short: as §4
Homo sapiens [23] = organism: Homo sapiens; test: Selectivity ratio of Ki for recombinant human PDE7 to Ki for recombinant human PDE10A; in short: as §4
Homo sapiens [24] = organism: Homo sapiens; test: Selectivity ratio of Ki for recombinant human PDE5A to Ki for recombinant human PDE10A; in short: as §4
Homo sapiens [25] = organism: Homo sapiens; test: Selectivity ratio of Ki for recombinant human PDE1 to Ki for recombinant human PDE10A; in short: as §4
Homo sapiens [26] = organism: Homo sapiens; test: Selectivity ratio of Ki for recombinant human PDE3 to Ki for recombinant human PDE10A; in short: as §4
Homo sapiens [27] = organism: Homo sapiens; test: Selectivity ratio of Ki for recombinant human PDE2 to Ki for recombinant human PDE10A; in short: as §4
Homo sapiens [28] = organism: Homo sapiens; test: Selectivity ratio of Ki for recombinant human PDE6 to Ki for recombinant human PDE10A; in short: as §4
Homo sapiens [29] = organism: Homo sapiens; test: Selectivity ratio of Ki for recombinant human PDE11 to Ki for recombinant human PDE10A; in short: as §4
Homo sapiens [30] = organism: Homo sapiens; test: Selectivity ratio of Ki for recombinant human PDE9 to Ki for recombinant human PDE10A; in short: as §4

SMILES: COc1cc(C)c2nc3[nH]nc(C)c3c(N3CCOCC3)c2c1
Ki [1]: 23 nM

SMILES: COc1cc(C)c2nc3[nH]nc(C)c3c(N3CCC(NC(N)=O)CC3)c2c1
concentration at 6 h [2]: < 10 ng/g
Ki [1]: 27 nM

SMILES: COc1cc(C)c2nc3[nH]nc(C)c3c(NCCc3ccncc3)c2c1
Ki [1]: 70 nM
Ki (Phosphodiesterase 6): 554 nM

SMILES: COc1cc(C)c2nc3[nH]nc(C)c3c(NCC3CCCCO3)c2c1 (stereo not given)
Ki [1]: 130 nM
Ki (Phosphodiesterase 6): 843 nM

SMILES: COc1cc(C)c2nc3[nH]nc(C)c3c(NCC3CN(C)CCO3)c2c1 (stereo not given)
Ki [1]: 280 nM

SMILES: COc1cc(C)c2nc3[nH]nc(C)c3c(N3CCC(C(N)=O)CC3)c2c1
concentration at 6 h [2]: < 10 ng/g
Ki [1]: 3 nM

SMILES: COc1cc(C)c2nc3[nH]nc(C)c3c(OC3CCOCC3)c2c1
inhibition (Rattus norvegicus [3]): inactive
inhibition (Rattus norvegicus [4]): Active
inhibition [5]: 30%
Ki [1]: 3.1 nM
AUC(0-t) at 6 h [6]: 10.6 µM·h

SMILES: Cc1n[nH]c2nc3ccc(Cl)cc3c(N3CCNCC3)c12
Ki [1]: 419 nM

SMILES: COc1cc(C)c2nc3[nH]nc(C)c3c(NC3CCOCC3)c2c1
Ki [7]: ≥ 4790 nM
fraction unbound [8]: 0.07
Ki (Phosphodiesterase 7): >= 4793 nM
concentration at 6 h [2]: 1100 ng/g
Ki [9]: ≥ 4790 nM
hepatocyte CLint [10]: 1.7 µL/min/1e6 cells
Ki [11]: 17300 nM
Ki (Phosphodiesterase 1): >= 4793 nM
hepatocyte CLint [12]: 0.8 µL/min/1e6 cells
Ki (Phosphodiesterase 4): >= 4793 nM
AUC [13]: 12.5 µM·h
Ki (Phosphodiesterase 3): >= 4793 nM
Kp at 6 h [14]: 0.7
Ki (Phosphodiesterase 8): >= 4793 nM
Ki [1]: 12 nM
efflux ratio [15]: 0.7
hepatocyte CLint [16]: 54 µL/min/1e6 cells
AUC(0-t) at 6 h [6]: 11.8 µM·h
Ki (Phosphodiesterase 6): 278 nM
Ki [17]: ≥ 4790 nM
ED50 (Rattus norvegicus [18]): 4 mg/kg
ED50 (Rattus norvegicus [19]): 23 mg/kg
hepatocyte CLint [20]: 2.9 µL/min/1e6 cells

Continued, in another order:

Ki [1]: 363 nM
SMILES: COc1cc(C)c2nc3[nH]nc(C)c3c(N3CCCCC3)c2c1

Ki [1]: 409 nM
SMILES: COc1cc(C)c2nc3[nH]nc(C)c3c(NCCC3CCOCC3)c2c1

concentration at 6 h [2]: < 10 ng/g
Ki [1]: 1 nM
SMILES: COc1cc(C)c2nc3[nH]nc(C)c3c(N3CCC(N)CC3)c2c1

concentration at 6 h [2]: < 10 ng/g
Ki [1]: 29 nM
SMILES: COc1cc(C)c2nc3[nH]nc(C)c3c(N3CCCC(CO)C3)c2c1 (racemic)

Ki [1]: 0.5 nM
SMILES: COc1cc(C)c2nc3[nH]nc(C)c3c(N3CCC(CN)CC3)c2c1

Ratio Ki (Homo sapiens [21]): > 1450
Ratio Ki (Homo sapiens [22]): > 1450
Ratio Ki (Homo sapiens [23]): > 1450
Ratio Ki (Homo sapiens [24]): > 1450
Ratio Ki (Homo sapiens [25]): > 1450
Ratio Ki (Homo sapiens [26]): > 1450
Ratio Ki (Homo sapiens [27]): > 1450
Kp at 6 h [14]: 0.3
Ki [1]: 3.6 nM
Ratio Ki (Homo sapiens [28]): > 1450
AUC(0-t) at 6 h [6]: 11 µM·h
Ratio Ki (Homo sapiens [29]): > 1450
Ratio Ki (Homo sapiens [30]): > 1450
SMILES: COc1cc(C)c2nc3[nH]nc(C)c3c(N3CCCOCC3)c2c1
inhibition (Rattus norvegicus [4]): Active
